# Yeast growth inh: growth inhibitors of yeast BB579 in restrictive medium, primary screen, yeast lifespan-shortening project, S. cerevisiae. OD615, 48 h. inhibition, % at 10 µM. 0.51% of 140,000 active. AID 804, 2007;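 active = inhibition above a set limit, 3 SD over the mean compound inhibition, cut at about 44% in these data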
#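 Assay system – yeast BB579 (DeaD) · Dosing – single compound dose of 10 µM, 0.25% DMSO final · Detection – OD615 turbidity measurement · Buffer or medium – CSMM-D restrictive synthetic medium containing dextrose (glucose) · Benchmarks – positive control amphotericin B 10 µg/mL · Incubation – 48 h exposure, 30 °C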
# S1P3 antag: S1P3 receptor antagonists, primary screen, cell-based | CHO S1P3 NFAT-BLA reporter, FRET fluorescence, antagonist mode | Sphingosine 1-phosphate receptor 3 (Homo sapiens), Q99500 | inhibition, % at 4.98 µM | 0.27% of 170,000 active;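 active = inhibition above the plate cutoff, the mean inhibition of test wells on that plate plus 3 SD, cut at about 28% in these data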;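 note: cells challenged with S1P at its EC80 of 0.8 µM; blue over green emission ratio from cleaved BLA substrate after 4 h stimulation; 0% = S1P-stimulated wells and 100% = unstimulated DMSO-only wells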
# Target sequence (Q99500 whole entry, looked up): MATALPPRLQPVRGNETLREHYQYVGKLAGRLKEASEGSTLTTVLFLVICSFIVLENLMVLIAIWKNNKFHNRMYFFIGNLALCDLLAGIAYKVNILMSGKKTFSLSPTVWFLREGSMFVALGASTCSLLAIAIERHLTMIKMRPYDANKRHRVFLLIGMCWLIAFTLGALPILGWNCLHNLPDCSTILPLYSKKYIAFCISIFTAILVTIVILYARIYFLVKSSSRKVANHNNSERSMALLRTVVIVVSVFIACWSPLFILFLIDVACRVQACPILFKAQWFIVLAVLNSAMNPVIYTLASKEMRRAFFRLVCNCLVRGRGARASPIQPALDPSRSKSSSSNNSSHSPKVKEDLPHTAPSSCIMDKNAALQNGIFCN
# Yeast lifespan up: compounds extending yeast replicative lifespan, primary screen, S. cerevisiae, OD615; S. cerevisiae growth with nicotinamide; deaD strain in restrictive glucose medium; inhibition of the nicotinamide effect, % at 10 µM; 0.68% of 130,000 active; AID 775, 2007;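 active = inhibition above a set limit, placed 3 SD over the median of all compounds, cut at about 26% in these data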;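 note: 0% = nicotinamide-treated wells and 100% = cells grown without nicotinamide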
#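 assay system = DeaD-strain S. cerevisiae | buffer or medium = restrictive glucose medium | reagent = 1.5 mM nicotinamide | compound = 10 µM single point, 0.25% DMSO | incubation = 48 h compound exposure at 30 °C, humidified | signal = OD615 measurement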
# Starred values were filed as active, the others as inactive; · = no result shown. In the library only some 0.98% were active in any assay of this set; here they are far more common.
SMILES,Yeast growth inh,S1P3 antag,Yeast lifespan up
O=c1[nH]c2ccccc2nc1Cc1ccccc1,-72,8,43*
COc1cc(OC)cc(-c2nnc(SCc3cccnc3)o2)c1,16,-7,-5
CCCOC(=O)c1ccc(Cl)c(NC(=O)c2cccnc2)c1,·,-2,·
CC(C)(C)C(C(=O)O)N1CCS(=O)(=O)CC1 (stereo unspecified),·,0,·
O=C1c2ccccc2C(=O)c2c1cccc2N1CCOCC1,57*,·,-20
Cn1c(=O)c(C#N)c(-c2ccc(F)cc2)c2cc(C(=O)c3cc(Cl)cc(Cl)c3O)cnc21,·,12,·
CCOC(=O)c1cc2sc(C)cc2n1C(C)C(=O)OCC (stereo unspecified),-48,76*,-11
COc1cc(/C=C2\C(=O)ON=C2c2ccccc2)cc(Cl)c1O,·,-12,·
Cc1[nH]c(=S)sc1Cc1ccc(Cl)c(Cl)c1,4,6,-3
O=C(NCc1ccco1)c1cccc(NC(=O)c2ccccc2)c1,-50,40,-9
O=C(/C=C/c1ccc(Cl)c(Cl)c1)NCc1ccco1,-31,8,-7
CC(=O)NNc1ncnc2c1cnn2-c1ccccc1,·,-1,·
COCCNc1nc(-c2cc3ccccc3o2)cs1,-48,-25,-7
C=CCC(c1ccccc1F)N(CCN1CCOCC1)C(=O)Nc1cccc(Cl)c1 (stereo unspecified),-14,·,4
COc1ccc(-c2nc3ccccc3[nH]2)cc1,-4,·,-14
CCCCC(NC(C)=O)c1nc2ccccc2n1CCC (stereo unspecified),-20,·,-5
O=c1oc2ccccc2c(O)c1/C=N/c1ncccn1,·,-13,·
O=C1CC(c2ccco2)Cc2nc(N3CCN(Cc4ccc5c(c4)OCO5)CC3)ncc21 (stereo unspecified),-53,-1,-28
Cc1ccccc1OC(=O)n1c(=S)oc2cc(Cl)ccc21,-34,·,80*
COc1ccccc1-n1c(=O)oc2ccc(Cl)cc2c1=O,53*,-4,-15
CCOC(=O)c1cnc(-c2ccccc2O)nc1Cl,·,-6,·
Oc1ccccc1N=Nc1nc(-c2ccccc2)c(-c2ccccc2)[nH]1,10,·,-12
Cc1ccc(NN2C(=O)C=C(c3ccc(Cl)cc3)C2=O)cc1,47*,·,-6
CC#CC[N+](C)(CC#CC)CC(=O)c1ccccc1,·,14,·
CCCCCn1c(=O)c(C(=O)OCC)c(O)c2ccccc21,10,-34,22
SMILES,Yeast growth inh,S1P3 antag,Yeast lifespan up
CCSc1nnc(N2C(=O)CC(c3ccsc3)C3=C2CC(C)(C)CC3=O)s1 (stereo unspecified),16,-11,-6
CC(C)=NOC(=O)c1c(C)noc1-c1snnc1C,·,11,·
Cn1c(CNC(=O)c2ccccc2F)nnc1SCc1ccc(Cl)cc1,·,-3,·
O=[N+]([O-])c1ccc(CN2CCCCCC2)s1,54*,-1,4
CNC(=S)N/N=C/c1ccc(-c2cc([N+](=O)[O-])ccc2Cl)o1,·,-8,·
Oc1c(Br)cc(Br)cc1C=Nc1ccc2c(c1)OCCO2,·,5,·
COc1cccc(C(C2=C(O)CC(C)(C)CC2=O)C2C(=O)CC(C)(C)CC2=O)c1 (stereo unspecified),-32,-4,22
Cc1cc(C(=O)COC(=O)c2ccc[nH]c2=O)c(C)n1-c1ccc(Br)cc1,91*,1,-7
Cc1csc(SCC(=O)NC23CC4CC(CC(C4)C2)C3)n1,-59,·,39*
CC(C)c1ccc(C2C3CSCC=C3C(C#N)=C(N)C2(C#N)C#N)cc1 (stereo unspecified),-27,·,29*
O=C(Nn1cc(C(=O)Nc2ccc(F)cc2F)c2ccccc2c1=O)c1cnccn1,·,-21,·
Cc1cc(C(=O)N/N=C/c2cccc([N+](=O)[O-])c2O)n[nH]1,44*,-14,-3
CC(=O)Nc1ccc(C(=O)OC2CCCCC2=O)cc1 (stereo unspecified),-67,·,-8
O=C(c1cccnc1)N1CCN(S(=O)(=O)c2ccc(F)cc2)CC1,·,-6,·
CC1CCCC2(C1)NC(=S)c1c(sc3c1CCCC3)N2 (stereo unspecified),86*,·,-15
COc1ccc(S(=O)(=O)NNC(N)=S)cc1,·,-12,·
Cc1ccc(C2(C)NC(=O)N(CC(=O)Nc3c(C)n(C)n(-c4ccccc4)c3=O)C2=O)cc1 (stereo unspecified),-30,-1,3
COc1ccc(S(N)(=O)=O)cc1C(=O)NCCCN1CCN(c2ccc(C)cc2)CC1,-22,·,58*
CCCCCCC(=O)NNC(=O)c1c(O)c2ccccc2n(CC)c1=O,·,-25,·
CCOC(=O)c1nnn(-c2nonc2-n2cccc2)c1CN1CCC(C)CC1,-57,-12,-12
CCSc1nnc(-c2cc(Br)ccc2N)c(=O)[nH]1,·,-10,·
Cc1ccc(C(=O)N(c2ccccc2)C2CC(C)N(C(=O)c3ccco3)c3ccccc32)cc1 (stereo unspecified),-12,·,34*
COC(=O)c1ccc(N2CCN(C(C)=O)CC2)c(NC(=O)COc2ccccc2C)c1,·,-16,·
Cc1[nH]n(-c2ccccc2)c(=O)c1N=Nc1ccccc1,·,0,·
CCCC(=O)NC(=S)Nc1cccc(-c2nc3ncccc3o2)c1,·,-16,·
SMILES,Yeast growth inh,S1P3 antag,Yeast lifespan up
CC(C)c1cc(CNC(=O)CC2C(=O)NCCN2CC2CCCCC2)on1 (stereo unspecified),·,-7,·
OCCN(CCO)CC(O)COc1ccc(C23CC4CC(CC(C4)C2)C3)cc1 (stereo unspecified),46*,15,-10
O=S(=O)(/C=C/c1ccccc1)NC1CCCCCC1,·,0,·
COC(=O)c1ccc(Nc2nc(C)cc(=O)[nH]2)cc1,-2,-51,-13
COc1ccc(CC(=O)N2CCCC(CNC(=O)c3ccccc3Cl)C2)cc1 (stereo unspecified),·,-32,·
CC(=C1C2C=CC1C1C(=O)NC(=O)C21)c1ccccc1 (stereo unspecified),-42,-11,-5
COc1ccc(CCNS(=O)(=O)c2cccc(F)c2)cc1OC,-8,-5,-14
CS(=O)(=O)c1nc(-c2ccco2)cc(C(F)(F)F)n1,-49,·,89*
COC(=O)CN(c1cccc(OC)c1)S(C)(=O)=O,-7,-26,-5
CCOCCCn1cnc2c3cc(F)ccc3n(C)c2c1=O,·,3,·
NNC(=O)c1ccc(COc2cccc3ccccc23)cc1,90*,-3,-8
CC(Cl)C(=O)NC(=O)NC12CC3CC(CC(C3)C1)C2 (stereo unspecified),-19,10,22
C(=N\Nc1nc2ccccc2[nH]1)/c1ccc2c(c1)OCO2,·,0,·
CC1=NNC(=O)C1CC(=O)N/N=C/C(Br)=C/c1ccccc1 (stereo unspecified),·,0,·
COc1ccc(C(=O)/C=C/Sc2nc3ccccc3o2)cc1,·,-10,·
COc1cccc(N(C(=O)Cn2nnc(-c3ccc(C)cc3)n2)C(C(=O)NC(C)(C)C)c2c[nH]c3ccccc23)c1 (stereo unspecified),-96,·,45*
O=Nc1c2nc3ccccc3n(O)c-2c2ccccc12,64*,14,-6
